In ChEMBL document CHEMBL2086252, “Syntheses and evaluation of anticonvulsant activity of novel branched alkyl carbamates” (J Med Chem, 2012):
The source made the active and inactive calls.

Columns and labels:
Mus musculus [1] = experiment: Anticonvulsant activity in albino CF1 mouse assessed as protection against maximal electroshock-induced seizures at 300 mg/kg, ip after 4 hrs; type: functional, organism-based; parameters: dose 300 mg/kg
How it was run: (§1)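 Mice dosed ip at 30, 100 or 300 mg/kg, then tested 0.5 h and 4 h after administration in the MES or scMet test. Protection was recorded as animals protected over animals tested. Neurotoxicity was recorded as motor impairment or sedation, as animals affected over animals tested.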

Rattus norvegicus [2] = experiment: Neurotoxicity in pilocarpine-induced status epilepticus Sprague-Dawley albino rat model assessed as minimal motor impairment at 100 mg/kg, ip after 4 hrs by rotarod test; type: toxicity, organism-based; parameters: dose 100 mg/kg, route intraperitoneal; settings: in vivo
Mus musculus [3] = experiment: Anticonvulsant activity in albino CF1 mouse assessed as protection against maximal electroshock-induced seizures at 30 mg/kg, ip after 0.5 hrs; type: functional, organism-based; parameters: dose 30 mg/kg; how it was run: as §1
Mus musculus [4] = experiment: Anticonvulsant activity in albino CF1 mouse assessed as protection against subcutaneous metrazol-induced seizures at 300 mg/kg, ip after 4 hrs; type: functional, organism-based; parameters: dose 300 mg/kg; how it was run: as §1
Mus musculus [5] = experiment: Anticonvulsant activity in albino CF1 mouse assessed as protection against subcutaneous metrazol-induced seizures at 30 mg/kg, ip after 0.5 hrs; type: functional, organism-based; parameters: dose 30 mg/kg; how it was run: as §1
Rattus norvegicus [6] = experiment: Neurotoxicity in pilocarpine-induced status epilepticus Sprague-Dawley albino rat model assessed as minimal motor impairment at 100 mg/kg, ip after 2 hrs by rotarod test; type: toxicity, organism-based; parameters: dose 100 mg/kg, route intraperitoneal; settings: in vivo
Mus musculus [7] = experiment: Neurotoxicity in albino CF1 mouse assessed as minimal motor impairment at 300 mg/kg, ip after 4 hrs by rotarod test; type: toxicity, organism-based; parameters: dose 300 mg/kg, route intraperitoneal; settings: in vivo; how it was run: as §1
Mus musculus [8] = experiment: Neurotoxicity in albino CF1 mouse assessed as minimal motor impairment at 30 mg/kg, ip after 4 hrs by rotarod test; type: toxicity, organism-based; parameters: dose 30 mg/kg, route intraperitoneal; settings: in vivo; how it was run: as §1
Rattus norvegicus [9] = experiment: Neurotoxicity in pilocarpine-induced status epilepticus Sprague-Dawley albino rat model assessed as minimal motor impairment at 100 mg/kg, ip after 0.25 hr by rotarod test; type: toxicity, organism-based; parameters: dose 100 mg/kg, route intraperitoneal; settings: in vivo
Mus musculus [10] = experiment: Anticonvulsant activity in albino CF1 mouse assessed as protection against maximal electroshock-induced seizures at 30 mg/kg, ip after 4 hrs; type: functional, organism-based; parameters: dose 30 mg/kg; how it was run: as §1
Mus musculus [11] = experiment: Anticonvulsant activity in albino CF1 mouse assessed as protection against subcutaneous metrazol-induced seizures at 100 mg/kg, ip after 0.5 hrs; type: functional, organism-based; parameters: dose 100 mg/kg; how it was run: as §1
Mus musculus [12] = experiment: Anticonvulsant activity in albino CF1 mouse assessed as protection against subcutaneous metrazol-induced seizures at 100 mg/kg, ip after 4 hrs; type: functional, organism-based; parameters: dose 100 mg/kg; how it was run: as §1
Mus musculus [13] = experiment: Anticonvulsant activity in albino CF1 mouse assessed as protection against subcutaneous metrazol-induced seizures at 30 mg/kg, ip after 4 hrs; type: functional, organism-based; parameters: dose 30 mg/kg; how it was run: as §1
Mus musculus [14] = experiment: Anticonvulsant activity in albino CF1 mouse assessed as protection against subcutaneous metrazol-induced seizures at 300 mg/kg, ip after 0.5 hrs; type: functional, organism-based; parameters: dose 300 mg/kg; how it was run: as §1
Rattus norvegicus [15] = experiment: Neurotoxicity in pilocarpine-induced status epilepticus Sprague-Dawley albino rat model assessed as minimal motor impairment at 30 mg/kg, ip after 0.5 hrs by rotarod test; type: toxicity, organism-based; parameters: dose 30 mg/kg, route intraperitoneal; settings: in vivo
How it was run: (§2)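 Rat pilocarpine status epilepticus model: test carbamate given at 0 or 30 min after the first observed Racine stage 3 motor seizure, which marks SE onset. Neurotoxicity was scored within the same model.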

Rattus norvegicus [16] = experiment: Neurotoxicity in pilocarpine-induced status epilepticus Sprague-Dawley albino rat model assessed as minimal motor impairment at 30 mg/kg, ip after 0.25 hr by rotarod test; type: toxicity, organism-based; parameters: dose 30 mg/kg, route intraperitoneal; settings: in vivo; how it was run: as §2
Rattus norvegicus [17] = experiment: Neurotoxicity in pilocarpine-induced status epilepticus Sprague-Dawley albino rat model assessed as minimal motor impairment at 30 mg/kg, ip after 2 hrs by rotarod test; type: toxicity, organism-based; parameters: dose 30 mg/kg, route intraperitoneal; settings: in vivo; how it was run: as §2
Mus musculus [18] = experiment: Anticonvulsant activity in albino CF1 mouse assessed as protection against maximal electroshock-induced seizures at 100 mg/kg, ip after 4 hrs; type: functional, organism-based; parameters: dose 100 mg/kg; how it was run: as §1
Rattus norvegicus [19] = experiment: Neurotoxicity in pilocarpine-induced status epilepticus Sprague-Dawley albino rat model assessed as minimal motor impairment at 30 mg/kg, ip after 1 hr by rotarod test; type: toxicity, organism-based; parameters: dose 30 mg/kg, route intraperitoneal; settings: in vivo; how it was run: as §2
Rattus norvegicus [20] = experiment: Anticonvulsant activity in Sprague-Dawley albino rat assessed as protection against pilocarpine-induced status epilepticus at 65 mg/kg, ip; type: functional, organism-based; parameters: dose 65 mg/kg
How it was run: (§3)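 Pilocarpine status epilepticus model in rats. Number and severity of convulsive seizures were observed behaviourally.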

Rattus norvegicus [21] = experiment: Neurotoxicity in pilocarpine-induced status epilepticus Sprague-Dawley albino rat model assessed as minimal motor impairment at 30 mg/kg, ip after 4 hrs by rotarod test; type: toxicity, organism-based; parameters: dose 30 mg/kg, route intraperitoneal; settings: in vivo; how it was run: as §2
Rattus norvegicus [22] = experiment: Neurotoxicity in pilocarpine-induced status epilepticus Sprague-Dawley albino rat model assessed as minimal motor impairment at 100 mg/kg, ip after 0.5 hrs by rotarod test; type: toxicity, organism-based; parameters: dose 100 mg/kg, route intraperitoneal; settings: in vivo
Mus musculus [23] = experiment: Anticonvulsant activity in albino CF1 mouse assessed as protection against maximal electroshock-induced seizures at 100 mg/kg, ip after 0.5 hrs; type: functional, organism-based; parameters: dose 100 mg/kg; how it was run: as §1
Rattus norvegicus [24] = experiment: Anticonvulsant activity in ip dosed Sprague-Dawley albino rat assessed as protection against pilocarpine-induced status epilepticus after 0.5 hrs; type: functional; how it was run: as §3
Mus musculus [25] = experiment: Neurotoxicity in albino CF1 mouse assessed as minimal motor impairment at 100 mg/kg, ip after 4 hrs by rotarod test; type: toxicity, organism-based; parameters: dose 100 mg/kg, route intraperitoneal; settings: in vivo; how it was run: as §1
Mus musculus [26] = experiment: Neurotoxicity in albino CF1 mouse assessed as minimal motor impairment at 300 mg/kg, ip after 0.5 hrs by rotarod test; type: toxicity, organism-based; parameters: dose 300 mg/kg, route intraperitoneal; settings: in vivo; how it was run: as §1
Mus musculus [27] = experiment: Neurotoxicity in albino CF1 mouse assessed as minimal motor impairment at 30 mg/kg, ip after 0.5 hrs by rotarod test; type: toxicity, organism-based; parameters: dose 30 mg/kg, route intraperitoneal; settings: in vivo; how it was run: as §1
Rattus norvegicus [28] = experiment: Neurotoxicity in pilocarpine-induced status epilepticus Sprague-Dawley albino rat model assessed as minimal motor impairment at 65 mg/kg, ip after 0.5 hrs by rotarod test; type: toxicity, organism-based; parameters: dose 65 mg/kg, route intraperitoneal; settings: in vivo; how it was run: as §2
Mus musculus [29] = experiment: Anticonvulsant activity in albino CF1 mouse assessed as protection against maximal electroshock-induced seizures at 300 mg/kg, ip after 0.5 hrs; type: functional, organism-based; parameters: dose 300 mg/kg; how it was run: as §1

CCC(C)C(COC(N)=O)C(C)C (racemic)
Toxic: Activity (Rattus norvegicus [9]) | Activity (Rattus norvegicus [22]) | Activity (Mus musculus [26])
Non-toxic: Activity (Rattus norvegicus [2]) | Activity (Rattus norvegicus [6]) | Activity (Mus musculus [7]) | Activity (Mus musculus [8]) | Activity (Rattus norvegicus [15]) | Activity (Rattus norvegicus [16]) | Activity (Rattus norvegicus [17]) | Activity (Rattus norvegicus [19]) | Activity (Rattus norvegicus [21]) | Activity (Mus musculus [25]) | Activity (Mus musculus [27]) | Activity (Rattus norvegicus [28])
199 mg/kg: ED97 (Rattus norvegicus [24])
114 mg/kg: ED50 (Rattus norvegicus [24])
inactive: Activity (Mus musculus [1]) | Activity (Mus musculus [3]) | Activity (Mus musculus [4]) | Activity (Mus musculus [5]) | Activity (Mus musculus [10]) | Activity (Mus musculus [12]) | Activity (Mus musculus [13]) | Activity (Mus musculus [18])
active: Activity (Mus musculus [11]) | Activity (Mus musculus [14]) | Activity (Rattus norvegicus [20]) | Activity (Mus musculus [23]) | Activity (Mus musculus [29])
